# Measurements: ChEMBL document CHEMBL1649186, “Characterization of macrolide efflux pump mef subclasses detected in clinical isolates of Streptococcus pyogenes isolated between 1999 and 2005” (2009)
# What was measured:
# Format in all cases: functional
# Streptococcus pyogenes [1] = test: Antimicrobial activity against Streptococcus pyogenes clinical isolate expressing mef(E) gene by broth microdilution method
# Method in brief: (§1)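 Clinical isolates were subcultured from -70°C or 4°C storage onto horse blood agar and grown overnight at 36°C in 5 to 6% CO2. MICs were then measured by CLSI broth microdilution. mef presence was screened by a TaqMan plus/minus assay, and the mef subclass was assigned by sequencing.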
# Streptococcus pyogenes [2] = test: Antimicrobial activity against Streptococcus pyogenes clinical isolate expressing mef(A) gene by broth microdilution method; method in brief: as §1
# Streptococcus pyogenes [3] = test: Antimicrobial activity against Streptococcus pyogenes clinical isolate expressing mosaic variant of mef gene by broth microdilution method; method in brief: as §1
Compound,MIC50 (Streptococcus pyogenes [1]) [µg/mL],MIC90 (Streptococcus pyogenes [1]) [µg/mL],MIC50 (Streptococcus pyogenes [2]) [µg/mL],MIC90 (Streptococcus pyogenes [2]) [µg/mL],MIC (Streptococcus pyogenes [3]) [µg/mL],MIC50 (Streptococcus pyogenes [3]) [µg/mL],MIC90 (Streptococcus pyogenes [3]) [µg/mL],MIC (Streptococcus pyogenes [2]) [µg/mL]
CC[C@H]1OC(=O)[C@H](C)[C@@H](O[C@H]2C[C@@](C)(OC)[C@@H](O)[C@H](C)O2)[C@H](C)[C@@H](O[C@@H]2O[C@H](C)C[C@H](N(C)C)[C@H]2O)[C@](C)(O)C[C@@H](C)CN(C)[C@H](C)[C@@H](O)[C@]1(C)O [AZITHROMYCIN],8,16,8,16,16,16,32,–
CC[C@H]1OC(=O)[C@H](C)[C@@H](O[C@H]2C[C@@](C)(OC)[C@@H](O)[C@H](C)O2)[C@H](C)[C@@H](O[C@@H]2O[C@H](C)C[C@H](N(C)C)[C@H]2O)[C@](C)(OC)C[C@@H](C)C(=O)[C@H](C)[C@@H](O)[C@]1(C)O [CLARITHROMYCIN],4,8,8,16,–,8,8,–
CCC[C@@H]1C[C@@H](C(=O)N[C@@H]([C@H]2O[C@H](SC)[C@H](O)[C@@H](O)[C@H]2O)[C@H](C)Cl)N(C)C1 [CLINDAMYCIN],0.25,0.25,0.06,0.25,–,0.06,0.06,–
CC[C@H]1OC(=O)[C@H](C)[C@@H](O[C@H]2C[C@@](C)(OC)[C@@H](O)[C@H](C)O2)[C@H](C)[C@@H](O[C@@H]2O[C@H](C)C[C@H](N(C)C)[C@H]2O)[C@](C)(O)C[C@@H](C)C(=O)[C@H](C)[C@@H](O)[C@]1(C)O [ERYTHROMYCIN],8,16,16,16,8,8,16,–
CN(C)[C@@H]1C(O)=C(C(N)=O)C(=O)[C@@]2(O)C(O)=C3C(=O)c4c(O)cccc4[C@@](C)(O)[C@H]3C[C@@H]12 [TETRACYCLINE],32,32,0.25,0.25,32,32,32,0.25
